Reference: article PMC3114175 (Bioorganic & medicinal chemistry, 2011)

How the values were obtained:
[1] = molecular target: T1, TLR7 (Homo sapiens, UniProt Q9NYK1); experiment: TLR7 antagonism reporter gene assay; format: cell-based
T1 sequence (Q9NYK1 27-1049): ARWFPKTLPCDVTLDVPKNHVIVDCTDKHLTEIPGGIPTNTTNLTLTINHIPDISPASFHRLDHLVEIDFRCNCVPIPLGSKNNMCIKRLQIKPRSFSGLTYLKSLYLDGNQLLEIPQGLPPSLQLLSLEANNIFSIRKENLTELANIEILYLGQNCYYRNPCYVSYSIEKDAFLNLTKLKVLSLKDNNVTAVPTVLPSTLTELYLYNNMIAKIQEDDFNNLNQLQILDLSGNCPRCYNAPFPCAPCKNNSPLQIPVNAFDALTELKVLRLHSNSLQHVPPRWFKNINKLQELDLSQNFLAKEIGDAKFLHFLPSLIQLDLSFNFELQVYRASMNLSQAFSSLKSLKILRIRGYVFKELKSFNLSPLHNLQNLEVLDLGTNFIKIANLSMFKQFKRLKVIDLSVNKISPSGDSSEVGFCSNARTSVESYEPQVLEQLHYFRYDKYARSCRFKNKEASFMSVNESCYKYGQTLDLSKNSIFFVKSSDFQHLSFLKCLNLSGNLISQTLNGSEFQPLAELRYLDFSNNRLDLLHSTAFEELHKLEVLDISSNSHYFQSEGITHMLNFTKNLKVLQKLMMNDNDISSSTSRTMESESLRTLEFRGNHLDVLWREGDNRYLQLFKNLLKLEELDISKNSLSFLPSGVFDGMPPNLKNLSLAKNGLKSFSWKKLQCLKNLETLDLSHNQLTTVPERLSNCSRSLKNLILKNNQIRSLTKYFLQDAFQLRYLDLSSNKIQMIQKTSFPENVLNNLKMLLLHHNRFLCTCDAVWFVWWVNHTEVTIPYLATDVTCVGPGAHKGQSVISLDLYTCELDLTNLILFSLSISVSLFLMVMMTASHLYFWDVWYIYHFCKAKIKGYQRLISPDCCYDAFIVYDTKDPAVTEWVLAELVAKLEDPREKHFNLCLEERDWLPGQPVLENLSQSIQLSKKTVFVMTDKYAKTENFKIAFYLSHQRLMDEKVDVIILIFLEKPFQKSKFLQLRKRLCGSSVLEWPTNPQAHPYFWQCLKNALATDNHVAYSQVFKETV
Procedure, shortened: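 HEK-Blue-7 cells (HEK293 stably expressing TLR7 plus NF-κB/AP-1-driven secreted alkaline phosphatase reporter) were kept in selection medium with zeocin and normocin and grown to confluency. They were stimulated with gardiquimod at 1 μg/mL, or 250 ng/mL for Schild analysis, with serially diluted test compound (top 250 μM) added concurrently. After overnight incubation, supernatant sAP was read with chromogen at 620 nm. Replicates were duplicate or quadruplicate.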

[2] = molecular target: T2, TLR8 (Homo sapiens, UniProt Q9NR97); experiment: TLR8 antagonism reporter gene assay; format: cell-based
T2 sequence (Q9NR97 27-1041): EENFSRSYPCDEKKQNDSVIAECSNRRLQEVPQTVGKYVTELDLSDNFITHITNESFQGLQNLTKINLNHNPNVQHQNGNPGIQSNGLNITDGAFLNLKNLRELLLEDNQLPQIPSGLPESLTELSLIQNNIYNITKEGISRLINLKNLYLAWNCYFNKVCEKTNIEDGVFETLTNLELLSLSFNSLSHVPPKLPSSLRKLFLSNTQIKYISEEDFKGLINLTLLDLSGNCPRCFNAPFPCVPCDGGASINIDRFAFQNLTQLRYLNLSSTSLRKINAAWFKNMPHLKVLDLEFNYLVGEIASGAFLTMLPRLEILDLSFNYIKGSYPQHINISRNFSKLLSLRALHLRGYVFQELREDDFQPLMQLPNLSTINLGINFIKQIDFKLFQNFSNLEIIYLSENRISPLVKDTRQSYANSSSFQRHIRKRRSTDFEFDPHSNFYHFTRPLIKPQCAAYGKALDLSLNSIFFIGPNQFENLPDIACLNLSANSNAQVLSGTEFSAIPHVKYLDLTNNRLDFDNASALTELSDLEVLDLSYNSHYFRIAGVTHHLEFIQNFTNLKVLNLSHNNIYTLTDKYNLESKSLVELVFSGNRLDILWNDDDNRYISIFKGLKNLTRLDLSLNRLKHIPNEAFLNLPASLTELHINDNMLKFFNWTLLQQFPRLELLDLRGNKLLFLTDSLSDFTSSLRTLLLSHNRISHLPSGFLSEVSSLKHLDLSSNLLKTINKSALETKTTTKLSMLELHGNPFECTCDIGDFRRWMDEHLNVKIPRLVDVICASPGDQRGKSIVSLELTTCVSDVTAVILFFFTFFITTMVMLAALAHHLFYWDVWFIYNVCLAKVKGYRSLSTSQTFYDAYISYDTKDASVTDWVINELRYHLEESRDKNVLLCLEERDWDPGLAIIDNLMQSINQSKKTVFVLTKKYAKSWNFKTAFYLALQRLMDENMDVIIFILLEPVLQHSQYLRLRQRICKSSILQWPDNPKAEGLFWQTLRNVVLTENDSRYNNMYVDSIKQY

IC50 [1]	SMILES	other results
	COc1ccc(Cn2c(-c3ccccc3)nc3c4ccccc4[n+](Cc4ccc(OC)cc4)cc32)cc1 [Compound 12, 3,5-bis(4-methoxybenzyl)-2-phenyl-3H-imidazo[4,5-c]quinolin-5-ium]	Mode of inhibition by Schild analyses ([1]; agonist gardiquimod 1 μg/mL and 250 ng/mL): competitive
> 250 µM	CCNCc1nc2c3ccccc3ncc2n1CCCO [Compound 6a, 3-(2-((ethylamino)methyl)-3H-imidazo[4,5-c]quinolin-3-yl)propan-1-ol]	IC50 [2]: > 250 µM
> 250 µM	CC(C)(O)Cn1c(-c2ccccc2)nc2c3ccccc3ncc21 [Compound 4b, 2-methyl-1-(2-phenyl-3H-imidazo[4,5-c]quinolin-3-yl)propan-2-ol]	
	C#CCn1c(CCCCCCCCC)nc2c3ccccc3ncc21 [Compound 7d]	TLR7-inhibitory activity [1]: low micromolar TLR7-inhibitory activity
> 250 µM	COc1ccc(Cn2c(-c3ccccc3)nc3c4ccccc4ncc32)cc1 [Compound 5b, 3-(4-methoxybenzyl)-2-phenyl-3H-imidazo[4,5-c]quinoline]	IC50 [2]: > 250 µM
> 250 µM	CC(C)(O)Cn1c(C2CCCCC2)nc2c3ccccc3ncc21 [Compound 4c]	
> 250 µM	CCNCc1nc2c3ccccc3[n+]([O-])cc2n1CC(C)(C)O [Compound 10, 2-((ethylamino)methyl)-3-(2-hydroxy-2-methylpropyl)-3H-imidazo[4,5-c]quinoline 5-oxide]	
	CCCCCCCCCc1nc2c3ccccc3ncc2n1C [Compound 8d]	TLR7-inhibitory activity [1]: low micromolar TLR7-inhibitory activity
> 250 µM	CCNCc1nc2c3ccccc3nc(NC(=O)c3ccccc3)c2n1CC(C)(C)O [Compound 11, N-(2-((ethylamino)methyl)-3-(2-hydroxy-2-methylpropyl)-3H-imidazo[4,5-c]quinolin-4-yl)benzamide]	
